A short description of experiment [1]: Concentration required for 50% inhibition of growth by the compound in normal peripheral blood lymphocytes. It counts as functional, cell-based, Homo sapiens. An outline of the steps:
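Human lymphocytes isolated from whole blood on Ficoll Paque, stimulated with PHA (1 μL/mL) for 72 h and plated at 1 × 10^5/mL. Compounds added over 100 to 0.1 μg/mL. Survival measured after 24 h by MTT colorimetric assay, with formazan dissolved in acidic 2-propanol and absorbance read at 540 nm.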

The next experiment has as its system MRC5CV1. Put plainly: Concentration required for 50% inhibition of growth by the compound in SV-40 transformed fibroblasts (MRC5CV1). It counts as functional, cell-based. The conditions noted are these: Homo sapiens. The method, boiled down: (§1)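 Cells kept in RPMI 1640 with 10% fetal calf serum at 37 °C, 5% CO2, then plated at 1 × 10^4 per 100 μL and left overnight. Exposure to varying concentrations for 1 h, followed by 48 h incubation. MTT (5 mg/mL stock) added for 4 h at 37 °C and formazan dissolved in 0.08 M HCl/2-propanol. Absorbance read at 540 nm against 690 nm reference. Three experiments, eight assays per point.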

The subject of a further experiment is T-24. Put plainly: Concentration required for 50% inhibition of growth by the compound in transitional bladder carcinoma T24 cells. It counts as functional, cell-based, Homo sapiens. An outline of the steps:
as §1

Where [2] appears, read: Homo sapiens, T-24, read-out: IC50.

Molecules are shown by their SMILES. Values after ≈ are worked out from the molar mass of the structure shown.

Broadly, the IC50 is the concentration that inhibits the measured activity by half.

With `CC(C)[C@@H]1NC(=O)[C@H]2N=C(O[C@@H]2C)[C@@H]2CCCN2C(=O)[C@H](Cc2ccccc2)NC(=O)[C@@H]2CSC(=N2)[C@H](Cc2ccccc2)NC(=O)[C@@H]2CSC1=N2`, the IC50 was determined as 0.08 µg/mL (≈ 0.108 µM) in experiment [1], 0.04 µg/mL (≈ 0.0538 µM) in the experiment with MRC5CV1 and 0.06 µg/mL (≈ 0.0806 µM) in the experiment with T-24 (setting [2]).
`CC(C)C1NC(=O)C2N=C(OC2C)C2CCCN2C(=O)C(Cc2ccccc2)NC(=O)c2csc(n2)C(Cc2ccccc2)NC(=O)c2csc1n2` (stereo not given): the IC50 was found to be 20 µg/mL (≈ 27 µM) in experiment [1], 15 µg/mL (≈ 20.3 µM) in the experiment with MRC5CV1 and 10 µg/mL (≈ 13.5 µM) in the experiment on T-24 (setting [2]).
Take `CC(C)C1NC(=O)C2N=C(OC2C)C2CCCN2C(=O)C(Cc2ccccc2)NC(=O)c2csc(n2)C(Cc2ccccc2)NC(=O)C2CSC1=N2` (stereo in doubt; form 1): the IC50 is 8 µg/mL (≈ 10.8 µM) in experiment [1], 1 µg/mL (≈ 1.35 µM) in the experiment on MRC5CV1 and 6 µg/mL (≈ 8.09 µM) in the experiment with T-24 (t-24).
In the experiment on T-24 (t-24), `CC(C)C1NC(=O)C2N=C(OC2C)C2CCCN2C(=O)C(Cc2ccccc2)NC(=O)c2csc(n2)C(Cc2ccccc2)NC(=O)C2CSC1=N2` (stereo in doubt; form 2) returned a half-inhibitory concentration (IC50) of 0.8 µg/mL (≈ 1.08 µM).
